The record followed here is article PMC8273112 (ACS Infectious Diseases, 2021).

The structures appear in SMILES notation. Where a name gives a salt, the structure may show the parent alone. Read-outs that look alike come from different tables or passages of the source.

In general, IC50 refers to the concentration that gives 50% inhibition. The term half-life denotes the time in which the quantity being followed falls by half. Usually CLint scaled stands for a measure of how fast metabolising enzymes remove a compound, apart from limits set by blood flow. The low end stands for slow turnover, the high end for rapid turnover.

Series [1] concerns Plasmodium falciparum strain D6. As to the kind of experiment: SYBR Green growth inhibition assay, P. falciparum D6. Type of series: cell-based. The note with it: Plasmodium falciparum, D6, 72 h, read-out: IC50 D6.
For series [2], the system named is Plasmodium falciparum strain Dd2. As to the kind of experiment: SYBR Green growth inhibition assay, P. falciparum Dd2. In kind it is cell-based. The note with it: Plasmodium falciparum.
For series [3], the system named is P. falciparum strain Tm90–C2B. As to the kind of experiment: SYBR Green growth inhibition assay, P. falciparum Tm90-C2B. The note with it: Plasmodium falciparum, TM90, 72 h, read-out: IC50 Tm90–C2B. Type of series: cell-based, Plasmodium falciparum. In short, it runs like this:
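Human erythrocytes (≤28 days old), 2% hematocrit, asynchronous culture at 0.2% initial parasitemia, in RPMI-1640 with HEPES, hypoxanthine, glucose, glutamine and Albumax II. 2-fold serial dilution starting at 20 μM, quadruplicate. Incubated 72 h at 37 °C under 5% O2/5% CO2/90% N2. SYBR Green I dye-detergent added for at least 1 h in the dark; fluorescence read at 497/520 nm, normalized to untreated wells, plotted against log concentration.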

In series [4] the test system is P. falciparum A6 (SB1-A6). Put plainly: SYBR Green growth inhibition assay, P. falciparum A6. In kind it is cell-based, Plasmodium falciparum. The note with it: Plasmodium falciparum, 72 h, read-out: IC50 A6. The gist of the method: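 Asynchronous parasites grown in human erythrocytes in RPMI-1640 with HEPES, hypoxanthine and Albumax II under 5% O2/5% CO2/90% N2 at 37 °C. Test compound in 2-fold serial dilution from 20 μM, run in quadruplicate, at 2% hematocrit and 0.2% starting parasitemia for 72 h. SYBR Green I lysis dye added for ≥1 h in the dark. Fluorescence read at 497/520 nm, normalized to untreated wells and plotted against log concentration.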

Series [5] in a line: Murine microsomal stability. The note with it: mouse, pooled murine liver microsomes; for half-life at 1 μM: pH 7.4, murine microsomal stability, t1/2, 1 μM, 0.5 mg/mL protein, 37 °C, 1 h, NADPH; for CLint scaled at 1 μM: pH 7.4. In kind it is in vitro ADME. In general terms: Microsomes from liver hold many membrane-bound enzymes, among them those of drug oxidation.
Series [6] deals with Plasmodium yoelii. As to the kind of experiment: Modified 4-day Peters test, murine malaria. In kind it is in vivo, Plasmodium yoelii in mice.
[7] abbreviates: oral gavage days 1–4, parasitemia day 5, mice.

For the compound `N#Cc1ccccc1/C=N/NC(=N)N/N=C/c1ccccc1C#N` [Compound 20, 2,2′-Bis[(2-cyanophenyl)methylene]carbonimidic Dihydrazide Hydrochloride], the concentration for half-maximal inhibition (IC50) amounted to 1020 nM in series [1]; 2100 nM in series [2] (DD2, 72 h, read-out: IC50 Dd2); 1990 nM in series [3]; 969 nM in series [4].
For the compound `CN(C)c1ccc(/C=N/NC(=N)N/N=C/c2ccc(N(C)C)cc2)cc1` [Compound 28, 2,2′-Bis[(4-dimethylaminophenyl)methylene]carbonimidic Dihydrazide Hydrochloride], the IC50 in series [1] is 118 nM; in series [2] (DD2, 72 h, read-out: IC50 Dd2), 264 nM; in series [3] it was 213 nM; in series [4], 122 nM.
With `N=C(N/N=C/c1cccc(OC(F)(F)F)c1)N/N=C/c1cccc(OC(F)(F)F)c1` [Compound 15, 2,2′-Bis[(3-trifluoromethoxyphenyl)methylene]carbonimidic Dihydrazide Hydrochloride], the IC50 in series [1] came to 670 nM; in series [2] (DD2, 72 h, read-out: IC50 Dd2), 1570 nM; in series [3], 2990 nM; in series [4] it was 689 nM.
As to `N=C(N/N=C/c1cccc(Br)c1)N/N=C/c1cccc(Br)c1` [Compound 8, 2,2′-Bis[(3-bromophenyl)methylene]carbonimidic Dihydrazide Hydrochloride], the IC50 in series [1] was 572 nM; in series [2] (DD2, 72 h, read-out: IC50 Dd2), 1520 nM; in series [3] it was 1840 nM; in series [4], 502 nM.
On to `N=C(N/N=C/c1ccc(C(F)(F)F)cc1)N/N=C/c1ccc(C(F)(F)F)cc1` [Compound 12, 2,2′-Bis[(4-trifluoromethylphenyl)methylene]carbonimidic Dihydrazide Hydrochloride], for which the half-inhibitory concentration (IC50) in series [1] turned out to be 614 nM; in series [2] (DD2, 72 h, read-out: IC50 Dd2), 1540 nM; in series [3], 2740 nM; in series [4] it was 567 nM.
Turning to `N=C(N/N=C/c1ccccc1)N/N=C/c1ccccc1` [Compound 24, 2,2′-Bis(phenylmethylene)carbonimidic Dihydrazide Hydrochloride], the half-maximal inhibitory concentration (IC50) in series [1] was 705 nM; in series [2] (DD2, 72 h, read-out: IC50 Dd2), 4300 nM; in series [3] it was greater than 5000 nM; in series [4] it was 581 nM.
Consider `O=C(c1ccc(F)cc1)C1CCN(CCn2c(=O)[nH]c3ccccc3c2=O)CC1` [ketanserin, reference compound], for which the half-life at 1 μM in series [5] was determined as 14.5 min.
For the compound `N=C(N/N=C/c1ccccc1)N/N=C/c1ccccc1F` [Compound 38, 2-(Phenylmethylene)-2′-[(2-Fluorophenyl)methylene]carbonimidic Dihydrazide Hydrochloride], the IC50 in series [1] is 1030 nM; in series [2] (DD2, 72 h, read-out: IC50 Dd2) it was 2200 nM; in series [3] it was greater than 5000 nM; in series [4], 833 nM.
Regarding `N=C(N/N=C/c1ccc(OC(F)F)cc1)N/N=C/c1ccc(OC(F)F)cc1` [Compound 18, 2,2′-Bis[(4-difluoromethoxyphenyl)methylene]carbonimidic Dihydrazide Hydrochloride], the concentration for half-maximal inhibition (IC50) in series [1] is 71 nM; in series [2] (DD2, 72 h, read-out: IC50 Dd2) it was 191 nM; in series [3], 193 nM; in series [4], 87 nM.
For the compound `Cl.N#Cc1cc(/C=N/NC(=N)N/N=C/c2ccc(F)c(C#N)c2)ccc1F` [Compound 1, 2,2′-Bis[(3-cyano-4-fluorophenyl)methylene]carbonimidic Dihydrazide Hydrochloride], the half-inhibitory concentration (IC50) in series [1] is 4 nM; in series [2] (DD2, 72 h, read-out: IC50 Dd2), 12 nM; in series [3], 16 nM; in series [4], 14 nM. In addition, the “P. yoelii ED90” value in series [6] (setting [7]) is 0.28 mg/kg/day. Moreover, in series [5], the intrinsic metabolic clearance (CLint scaled) at 1 μM turned out to be 29.3 mL/min/kg. In addition, the half-life at 1 μM in series [5] is greater than 150 min.
Take `N=C(N/N=C/c1ccc(F)cc1)N/N=C/c1ccc(F)cc1` [Compound 4, 2,2′-Bis[(4-fluorophenyl)methylene]carbonimidic Dihydrazide Hydrochloride]: the IC50 in series [1] was 1020 nM; in series [2] (DD2, 72 h, read-out: IC50 Dd2), 3790 nM; in series [3], 4900 nM; in series [4], 369 nM.
As for `N=C(N/N=C/c1ccc(N2CCOCC2)cc1)N/N=C/c1ccc(N2CCOCC2)cc1` [Compound 33, 2,2′-Bis[(4-morpholinophenyl)methylene]carbonimidic Dihydrazide Hydrochloride], the 50% inhibitory concentration (IC50) in series [1] was 131 nM; in series [2] (DD2, 72 h, read-out: IC50 Dd2) it was 329 nM; in series [3] it was 295 nM; in series [4] it was 116 nM.
Turning to `N=C(N/N=C/c1cccc(F)c1)N/N=C/c1cccc(F)c1` [Compound 3, 2,2′-Bis[(3-fluorophenyl)methylene]carbonimidic Dihydrazide Hydrochloride], the half-maximal inhibitory concentration (IC50) was 767 nM in series [1]; greater than 5000 nM in series [2] (DD2, 72 h, read-out: IC50 Dd2); greater than 5000 nM in series [3]; 426 nM in series [4].
Take `N=C(N/N=C/c1ccc(Br)cc1)N/N=C/c1ccc(Br)cc1` [Compound 9, 2,2′-Bis[(4-bromophenyl)methylene]carbonimidic Dihydrazide Hydrochloride]: the IC50 in series [1] was 277 nM; in series [2] (DD2, 72 h, read-out: IC50 Dd2) it was 876 nM; in series [3], 899 nM; in series [4] it was 269 nM.
For the compound `N=C(N/N=C/c1ccccc1Br)N/N=C/c1ccccc1Br` [Compound 7, 2,2′-Bis[(2-bromophenyl)methylene]carbonimidic Dihydrazide Hydrochloride], the concentration for half-maximal inhibition (IC50) in series [1] came to 280 nM; in series [2] (DD2, 72 h, read-out: IC50 Dd2), 715 nM; in series [3], 974 nM; in series [4], 876 nM.
Regarding `N=C(N/N=C/c1ccccc1OC(F)(F)F)N/N=C/c1ccccc1OC(F)(F)F` [Compound 14, 2,2′-Bis[(2-trifluoromethoxyphenyl)methylene]carbonimidic Dihydrazide Hydrochloride], the IC50 in series [1] is 1080 nM; in series [2] (DD2, 72 h, read-out: IC50 Dd2), 2330 nM; in series [3], greater than 5000 nM; in series [4], 391 nM.
`COc1ccc(/C=N/NC(=N)N/N=C/c2ccc(OC)cc2)cc1` [Compound 11, 2,2′-Bis[(4-methoxyphenyl)methylene]carbonimidic Dihydrazide Hydrochloride]: the IC50 was 263 nM in series [1]; 1600 nM in series [2] (DD2, 72 h, read-out: IC50 Dd2); greater than 5000 nM in series [3]; 289 nM in series [4].
As for `Cl.N#Cc1cccc(/C=N/NC(=N)N/N=C/c2cccc(C#N)c2)c1` [Compound 21, 2,2′-Bis[(3-cyanophenyl)methylene]carbonimidic Dihydrazide Hydrochloride], the IC50 in series [1] was determined as 7 nM; in series [2] (DD2, 48 h, read-out: IC50 Dd2, 48 h) it was 31 nM; in series [2] (DD2, 72 h, read-out: IC50 Dd2), 20 nM; in series [2] (DD2, 72 h, read-out: IC50 Dd2, 72 h) it was 21 nM; in series [2] (DD2, 96 h, read-out: IC50 Dd2, 96 h) it was 22 nM; in series [3] it was 31 nM. Moreover, the concentration for half-maximal inhibition (IC50) in series [4] was found to be 24 nM. In addition, the “P. yoelii ED50” value in series [6] (setting [7]) worked out at 7.1 mg/kg/day. Further, in series [6] (setting [7]), the “P. yoelii ED90” value is recorded as 9.4 mg/kg/day. In addition, in series [6] (oral gavage up to 25 mg/kg/day, no parasites at day 30), the “P. yoelii NRD (nonrecrudescence dose, cure dose)” value was greater than 25 mg/kg/day. Also, the CLint scaled at 1 μM in series [5] is 93.8 mL/min/kg. In series [5], the half-life at 1 μM is 58.2 min.
For `Cc1ccc(/C=N/NC(=N)N/N=C/c2ccc(C)cc2)cc1` [Compound 10, 2,2′-Bis[(4-methylphenyl)methylene]carbonimidic Dihydrazide Hydrochloride], the IC50 in series [1] was 905 nM; in series [2] (DD2, 72 h, read-out: IC50 Dd2) it was 2430 nM; in series [3], 2530 nM; in series [4], greater than 5000 nM.
Turning to `N=C(N/N=C/c1ccccc1Cl)N/N=C/c1ccccc1Cl` [Compound 5, 2,2′-Bis[(2-chlorophenyl)methylene]carbonimidic Dihydrazide Hydrochloride], the IC50 in series [1] turned out to be 334 nM; in series [2] (DD2, 72 h, read-out: IC50 Dd2), 961 nM; in series [3], 1220 nM; in series [4], 348 nM.
For `N=C(N/N=C/c1cccc(Cl)c1)N/N=C/c1cccc(Cl)c1` [Compound 6, 2,2′-Bis[(3-chlorophenyl)methylene]carbonimidic Dihydrazide Hydrochloride], the IC50 in series [1] came out at 202 nM; in series [2] (DD2, 72 h, read-out: IC50 Dd2), 567 nM; in series [3], 664 nM; in series [4], 237 nM.
`N=C(N/N=C/c1ccccc1F)N/N=C/c1ccccc1F` [Compound 2, 2,2′-Bis[(2-fluorophenyl)methylene]carbonimidic Dihydrazide Hydrochloride]: the concentration for half-maximal inhibition (IC50) is 2870 nM in series [1]; 4590 nM in series [2] (DD2, 72 h, read-out: IC50 Dd2); greater than 5000 nM in series [3]; 1890 nM in series [4].
